PP5 inh: inhibitors of human protein phosphatase 5 (PP5). inhibition, % at 6.7 µM. AID 1987. purified PP5c, OMFP substrate fluorescence. 320,000 tested, 0.18% active;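 active = inhibition above the campaign's mean inhibition across all tested compounds plus 3 SD, cut at about 9.5% in these data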;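 note: 0% = DMSO only and 100% = 100 µM cantharidin control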
Target sequence (P53041 whole entry, looked up): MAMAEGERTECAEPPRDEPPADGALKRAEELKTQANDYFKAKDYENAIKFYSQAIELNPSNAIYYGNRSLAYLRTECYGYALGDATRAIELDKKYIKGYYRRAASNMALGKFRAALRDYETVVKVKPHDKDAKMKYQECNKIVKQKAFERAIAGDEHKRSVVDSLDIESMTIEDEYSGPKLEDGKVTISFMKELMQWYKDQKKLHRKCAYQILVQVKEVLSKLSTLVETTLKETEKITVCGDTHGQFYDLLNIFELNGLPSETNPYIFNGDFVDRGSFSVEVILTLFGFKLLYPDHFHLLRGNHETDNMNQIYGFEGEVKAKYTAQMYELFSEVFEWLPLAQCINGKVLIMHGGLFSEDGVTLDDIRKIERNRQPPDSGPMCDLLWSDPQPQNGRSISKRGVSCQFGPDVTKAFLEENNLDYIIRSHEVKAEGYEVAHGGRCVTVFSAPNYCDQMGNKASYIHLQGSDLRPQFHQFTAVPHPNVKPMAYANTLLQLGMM
p97 ATPase inh: human p97 ATPase inhibition; P55072; recombinant p97 ATPase, Kinase-Glo ATP luminescence, 3 h; inhibition, % at 8 µM; 220,000 tested, 0.42% active; AID 1481; in the data active = inhibition above about 15%;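 note: 0% = DMSO vehicle and 100% = wells lacking enzyme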
RBBP9 inh: blocks human serine hydrolase RBBP9. O75884. recombinant RBBP9, FP-Rh probe fluorescence polarization. inhibition, % at 7.94 µM. 220,000 tested, 0.2% active. AID 1515;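 active = inhibition above the campaign mean of all tested compounds plus 3 SD, cut at about 14% in these data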;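 note: plate controls were DMSO wells with RBBP9 for no effect and wells lacking RBBP9 protein for full effect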
Target sequence (O75884 whole entry, looked up): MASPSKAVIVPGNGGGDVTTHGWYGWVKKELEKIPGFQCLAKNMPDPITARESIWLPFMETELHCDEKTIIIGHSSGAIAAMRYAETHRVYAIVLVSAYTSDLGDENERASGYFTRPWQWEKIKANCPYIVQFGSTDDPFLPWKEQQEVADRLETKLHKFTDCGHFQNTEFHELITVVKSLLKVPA
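Measured by: FP readout at 525/598 nm; material: recombinant human RBBP9; also added: Serine-hydrolase probe FP-Rh, 375 nM pre-mixing; medium: Tris buffer pH 8.0, NaCl, Pluronic; replication: one well per compound; doses: one concentration, 7.94 µM nominal, 0.794% DMSO; timing: preincubation 30 min plus labeling 45 min at 25 °C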
Hsp70 act: switches on Hsp70 transcription | activation, % at 10 µM | HeLa Hsp70 promoter luciferase reporter, luminescence; scaled: vehicle 0, proteasome-inhibitor control 100% | 200,000 tested, 0.04% active;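 active = activation above the mean across all tested compounds plus 3 SD, cutoff set per campaign, cut at about 5.5% in these data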;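 note: 100% = MG132 at 30 µM as the positive control and 0% = DMSO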
PKD1 kinase inh: inhibitors of human PKD1 kinase | PKD1 kinase fluorescence polarization assay | 200,000 tested, 0.056% active | Q15139 | inhibition, % (test concentration not listed); in the data active = inhibition above about 50%
PP1 counter: counter-screen for PP5 inhibitors: inhibitors of human PP1-alpha. inhibition, % at 6.7 µM. 320,000 tested, 0.9% active. purified PP1alpha, OMFP fluorescence. AID 2235. P62136;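 active = inhibition above the mean inhibition of all tested compounds plus 3 SD, computed separately for each screening campaign, cut at about 15% in these data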
PP5 inh confirm: PP5 (human) inhibition, confirmation; 460 tested, 22% active; shares compounds with PP5 inh; Purified PP5, fluorogenic phosphatase substrate, fluorescence; inhibition, % at 6.7 µM; in the data active = inhibition above about 9.5%
PP1 counter 3x: inhibits human PP1 phosphatase in PP5 counter-screen; shares compounds with PP5 inh; 460 tested, 4% active; PP1 enzyme, fluorescent phosphatase substrate; inhibition, % at 6.7 µM; in the data active = inhibition above about 16%
Numbers without * were called inactive; x = no result given. Most compounds without a hit are left out; they make up all but 1.5% or so of the library.

SMILES	PP5 inh	p97 ATPase inh	RBBP9 inh	Hsp70 act	PKD1 kinase inh	PP1 counter	PP5 inh confirm	PP1 counter 3x
O=C(Nc1ccc(OC(F)F)c(Cl)c1)Nc1ccc2c(c1)OCO2	7.1	-6.5	-7.5	0.0	0.5	3.6	x	x
c1cncc(CNc2nc(-c3cccnc3)nc3ccccc23)c1	3.5	x	x	x	x	0.6	x	x
CC(C)(CO)NC12CC3CC(CC(C3)C1)C2	10.8*	3.0	-4.8	-0.1	-6.2	-12.7	-2.4	-3.9
CCc1c(C(=O)NCCc2ccc(OC)c(OC)c2)[nH]c(C)c1C(C)=O	12.5*	2.7	-7.0	0.2	-12.0	0.3	-6.1	-4.0
CCc1cccc(CC)c1NC(=O)CN1CC(C)SC1=NC1CCCCC1 (stereo unspecified)	3.2	-1.9	-2.8	0.0	-1.8	-3.5	x	x
O=C(Nc1ccc(O)cc1)/C(=C\C=C\c1ccccc1)NC(=O)c1ccccc1	12.2*	6.5	-6.5	x	x	-3.4	-2.4	-2.3
Cc1nc2c(ncn2-c2ccccc2)c(=O)n1NC(=O)CN1CCCCC1	13.0*	1.4	-4.3	x	x	1.9	-4.7	-4.5
COc1cccc(-c2nc(CS(=O)CC(=O)NC3CCCCC3)c(C)o2)c1 (stereo unspecified)	-1.7	x	x	x	x	-1.6	x	x
NC(=O)c1ccc(C(F)(F)F)n(Cc2c(Cl)cccc2Cl)c1=O	11.8*	-3.9	-8.9	-0.5	-1.3	-1.9	6.3	8.0
S=C(NC1CCCCC1)N1CCOCCOCCN(C(=S)NC2CCCCC2)CCOCC1	9.8*	-4.5	2.0	x	x	1.3	-0.5	1.5
CC(O)CNC12CC3CC(CC(C3)C1)C2 (stereo unspecified)	-0.9	5.1	0.8	-0.3	-2.8	-6.2	x	x
O=C(COC(=O)Cc1n[nH]c(=O)c2ccccc12)NNC(=O)c1ccc(Cl)cc1	-1.9	x	x	x	x	-3.4	x	x
COc1cc(C(=O)NNC(=O)c2cc(S(=O)(=O)N(C)C)ccc2N2CCCC2)cc(OC)c1OC	-1.7	x	x	x	x	1.2	x	x
COc1ccc(Cl)cc1NS(=O)(=O)c1cccc(C(=O)N2CC(C)OC(C)C2)c1 (stereo unspecified)	0.1	x	x	x	x	-2.6	x	x
CC(C)C(=O)Nc1nnc(SCC(=O)Nc2ccc3c(c2)OCCO3)s1	12.8*	2.6	1.1	-0.3	4.7	-10.3	-4.7	-2.0
Cc1cccc(NC(=O)C2CCN(S(C)(=O)=O)CC2)c1C	10.6*	x	x	x	x	-0.6	-7.5	-5.5
Cc1cc(C)cc(OCC(=O)N(C)CC(=O)Nc2ccc(Cl)c(C(F)(F)F)c2)c1	10.4*	x	x	x	x	4.4	4.9	6.9
N#C/C(=C(/O)CSc1ccccn1)c1nc2ccccc2s1	-0.2	-3.5	-9.2	-0.2	7.2	2.0	x	x
Cc1noc(COc2ccccc2OCC(N)=O)n1	-2.9	x	x	x	x	-4.6	x	x
COC(=O)CCC(=O)OC1(C)C(=O)C2=CN(CC(C)C)C(c3ccc(OC)cc3)=CC2=C(Br)C1=O (stereo unspecified)	14.7*	x	x	x	x	7.5	30.8*	11.7
N#Cc1ccc(C(=O)Nc2cccc3ccccc23)c(F)c1	1.4	x	x	x	x	0.1	x	x
COc1ccc(NC(=O)C2CC(=O)N(C)C(=Nc3ccc4c(c3)OCO4)S2)cc1 (stereo unspecified)	12.2*	-5.7	-14.9	-0.2	-15.3	-3.3	-1.2	0.4
COC(=O)CCC(=O)OC1(C)C(=O)C2=CN(C3CC3)C(c3ccc(OC)cc3)=CC2=C(Br)C1=O (stereo unspecified)	11.5*	x	x	x	x	3.3	37.1*	12.4
Cc1ccc2nc(SCC(=O)Nc3cc(C)on3)c(C)cc2c1	3.5	x	x	x	x	1.7	x	x
Oc1ccc(/C=N\Nc2cc(N3CCOCC3)nc(N3CCOCC3)n2)c(O)c1	14.3*	10.7	-5.7	-0.1	0.5	0.0	35.8*	-0.1
SMILES	PP5 inh	p97 ATPase inh	RBBP9 inh	Hsp70 act	PKD1 kinase inh	PP1 counter	PP5 inh confirm	PP1 counter 3x
COc1ccccc1C(=O)NCCNC(=O)c1ccc(C)nc1	0.1	x	x	x	x	2.3	x	x
O=C(Nc1cccc2ncccc12)c1ccc(-c2ccc(Br)cc2)o1	12.7*	0.8	-2.9	0.0	-1.6	-1.2	-2.0	-2.4
CCOc1ccc(S(=O)(=O)NCC(=O)NC2CCCCC2)cc1	1.3	x	x	x	x	-4.4	x	x
Cc1csc(NC(=O)C(C)Oc2ccc(Br)cc2)n1 (stereo unspecified)	2.1	x	x	x	x	-1.0	x	x
O=C1c2ccccc2C(=O)C1(O)O	15.7*	x	x	x	x	5.2	4.8	14.0
O=C(NNc1ccc(C(F)(F)F)cc1[N+](=O)[O-])c1ccc(NS(=O)(=O)c2ccc(F)cc2)cc1	10.5*	-4.2	3.7	-0.3	-0.6	9.4	3.5	3.2
COc1cc(C=O)ccc1OC(=O)Nc1ccccc1	11.5*	x	x	x	x	-1.7	-2.5	-1.8
O=C(CC(=O)NCc1ccccc1)NCc1ccccc1	1.4	x	x	x	x	-3.7	x	x
Cc1ccc(C(=O)C2=C(O)C(=O)N(Cc3ccccc3)C2c2cccnc2)o1 (stereo unspecified)	0.6	3.0	-7.2	-0.2	0.2	3.2	x	x
CCNc1nc(Nc2ccc(C)c(Cl)c2)c2cnn(C)c2n1	10.4*	x	x	x	x	5.7	0.3	3.0
O=C(CS(=O)(=O)c1c[nH]c2ccccc12)N1CCc2ccccc21	3.0	-0.8	7.1	-0.3	4.0	0.7	x	x
O=C(CN1CCN(C(=O)CNC(=O)c2ccc(N3CCCC3=O)cc2)CC1)Nc1ccccc1Cl	0.6	x	x	x	x	-0.7	x	x
COc1cc(NC(=O)CCCNC(=O)Cn2cnc3sc(C)c(C)c3c2=O)cc(OC)c1OC	2.2	x	x	x	x	0.7	x	x
CCN(CC(=O)Nc1ccc(NC(C)=O)cc1)C(=O)CN1C(=O)NC2(CCCC2)C1=O	-0.7	x	x	x	x	-2.9	x	x
CSc1cccc(NC(=O)C2CCN(S(=O)(=O)c3cnc[nH]3)CC2)c1	2.9	x	x	x	x	-1.8	x	x
COc1ccccc1NC(=O)Cn1nc(-c2ccncc2)nc1SCC(=O)NC1CCCC1	10.6*	1.9	-12.3	0.2	-0.9	-2.3	-6.8	-6.8
O=C1N/C(=N\S(=O)(=O)Cc2ccccc2)S/C1=C/c1cccc([N+](=O)[O-])c1	10.6*	2.6	2.2	x	x	5.2	-2.5	5.8
O=C(/C=C/c1ccco1)NC(=S)Nc1ccccc1N1CCOCC1	9.7*	3.8	-7.1	0.2	-12.6	-0.8	0.3	0.7
O=C(Nc1cc(C(F)(F)F)cc(C(F)(F)F)c1)c1ccc(Cn2cc(C(F)(F)F)ccc2=O)cc1	10.7*	0.4	-6.5	-0.1	-6.3	2.9	10.6*	0.8
Cc1ccc(N(CC(=O)Nc2c(C)n(C)n(-c3ccccc3)c2=O)S(C)(=O)=O)c(C)c1	0.1	-0.9	-3.4	0.2	-4.5	-3.2	x	x
O=C(Nc1ccc(O)cc1)C1CCCO1 (stereo unspecified)	10.8*	-1.6	-3.1	-0.1	-5.4	-3.6	-2.5	-4.0
